Assay outcomes as filed in PubChem BioAssay.
Shown are actives, neighbours in structure and some others; about 2% of the full set was active somewhere.
T cruzi repl – blocks replication of Trypanosoma cruzi. T. cruzi beta-gal in NIH3T3, luminescence, 90 h. inhibition, % (concentration not given with the values). AID 1885. hit rate 1.4% among 300,000;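 active = mean inhibition across valid replicates above about 55%, limit read from the data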;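 also: signal also drops with host cell toxicity which is not excluded here; 0% = plate median of DMSO wells and 100% = zero luminescence signal; higher percent means less beta-gal luminescence so fewer parasites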
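Assay system: NIH/3T3 fibroblasts plus reporter T. cruzi. Amount: NIH/3T3 cells, 5,000 per well. Buffer or medium: DMEM, 2% fetal bovine serum. Doses: compound pinned at 50 nL/well, DMSO. Schedule: ≥90 h infection period, 3 h prior cell attachment. Signal: luminescent β-galactosidase signal after 60 min lysis. Read-out: parasite load inhibition, %.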
ARNT-TACC3 inh – disruptors of human ARNT/TACC3 interaction. hit rate 0.66% among 390,000. inhibition, % at 9.99 µM. AlphaScreen His-ARNT PAS-B/GST-TACC3 binding, luminescence; TACC3 fragment carries E629A point mutation. AID 623870;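 active = mean inhibition of replicates at least 50% and at least half of replicates each reaching 50%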;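 also: 0% = complete ARNT plus TACC3 wells and 100% = ARNT alone without TACC3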
HIF activator – HIF pathway transcriptional activation; U2OS HRE-luciferase reporter, luminescence; normalized: DMSO 0%, desferrioxamine 100%; activation, % at 7.5 µM (by protocol); hit rate 0.32% among 300,000;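 active = mean activation of at least 10% of the iron chelator positive control signal, with at least half of replicates also reaching 10%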
AI-2 QS modul – modulates the Vibrio harveyi AI-2 quorum sensing system; Vibrio harveyi JMH597 AI-2 luminescence/OD600 ratio, 9 h; stronger effect = lower value; strain lacks LuxN and CqsS sensors; 0 = neutral-control median; hit rate 0.4% among 300,000; activity change, % at 7.5 µM; AID 2094; in the data active = activity change below about -75%, passing the limit was not always enough;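 also: luminescence divided by OD600 gain over 9 h not by final OD600 alone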
An asterisk follows results filed as active; x = not tested or not shown.

SMILES	T cruzi repl	ARNT-TACC3 inh	HIF activator	AI-2 QS modul
Cc1[nH]c(=O)[nH]c(=O)c1/C=N/NC(=O)[C@H](CC(C)C)NC(=O)OC(C)(C)C	0	24	0	19
Cc1cc(C)c2nc(N(CCCN(C)C)C(=O)c3ccc4c(c3)OCCO4)sc2c1	57*	17	-20	-17
Cc1ccc(C)c(NC(=S)N2CCC(c3nc4ccccc4s3)CC2)c1	60*	4	0	24
C=CCC(C(=O)OC)(C(=O)OC)c1ccc([N+](=O)[O-])cc1[N+](=O)[O-]	59*	-4	0	x
Cc1cccc(NC(=S)N/N=C/c2ccc([N+](=O)[O-])s2)c1	52	28	1	-212*
O=C(Cn1ccnc1)c1ccc(Cl)cc1	59*	-1	1	10
C[C@H](CO)N1C[C@H](C)[C@@H](CN(C)C(=O)NC2CCCC2)Oc2ncc(-c3ccccc3F)cc2C1=O	x	0	x	x
Cc1ccc2c(c1)NC(=O)c1cc([N+](=O)[O-])ccc1O2	-10	-2	-1	11
N#C[C@@H]1[C@H](c2ccc(-c3ccc(F)cc3)cc2)[C@H](CO)N1c1nc(-c2ccccc2)cs1	x	12	x	x
COc1ccc(C(=O)C2CCCN(Cc3sc(N4CCCC4)nc3Cl)C2)c(OC)c1 (stereo not given)	63*	5	0	26
C[C@@H](NC(=O)[C@@H]1[C@@H](CO)[C@@H]2Cn3c(cccc3=O)[C@@H]2N1Cc1ccncc1)c1ccccc1	x	-19	x	x
Nc1c(C(=O)O)ccc2c1C(=O)c1ccccc1C2=O	9	-4	0	54
COc1ccc(C#Cc2ccc3c(c2)[C@]2(C(=O)N3)[C@H](C(=O)N3CCN(c4ncccn4)CC3)[C@H]3C(=O)O[C@H](c4ccccc4)[C@H](c4ccccc4)N3[C@@H]2c2ccc(O)cc2)cc1	x	17	x	x
Cc1nn(-c2ccccc2)c(N2CCCC2)c1/C=N/NC(=O)c1cc(-c2cccnc2)nc2ccccc12	57*	16	-1	35
C1CCc2nc3c(nc2C1)CCCC3	3	-7	0	10
COc1cccc(-c2cc(C(=O)N3CCN(C(c4ccccc4)c4ccccc4)CC3)no2)c1	68*	-5	0	31
O=C(CCN1CCN(C(c2ccccc2)c2ccccc2)CC1)N/N=C/c1ccc(O)cc1	-19	-9	0	22
CS(=O)(=O)N(CC(O)CON=C1c2ccccc2-c2ccccc21)c1ccc(F)cc1 (stereo not given)	19	-3	x	20
CCc1cccc2c(C(=O)COC(=O)c3ccccc3)c[nH]c12	5	4	4	0
CC1CCN(C(=O)C(=O)c2cn(CC(=O)N3CCCCCC3)c3ccccc23)CC1	55*	-1	0	26
CC1(c2ccccc2)CC(C)(C)N(C(=O)C2CCCO2)c2ccccc21 (stereo not given)	10	5	0	4
Cc1nnc(NC(=O)CSc2ccc3nnc(-c4ccccn4)n3n2)s1	-2	40	0	15
CN(CCOc1ccccc1)CC(=O)Nc1ccc(Cl)c(S(=O)(=O)N(C)C)c1	67*	-8	-1	46
Cc1ccc(S(=O)(=O)Nc2ccc(Cl)cc2)cc1NC(=O)c1cc2c(s1)CCCC2	75*	0	0	26
COC(=O)c1ccc(OC)c(CN2CCCN(Cc3ccc(F)cc3)S2(=O)=O)c1	57*	-9	-43	9
SMILES	T cruzi repl	ARNT-TACC3 inh	HIF activator	AI-2 QS modul
S=C(N/N=C/c1ccccc1Cl)Nc1ccccc1	17	4	3	12
CCC(=O)N(C)C[C@H]1Oc2cc(-c3ccc(C#N)cc3)ccc2S(=O)(=O)N([C@H](C)CO)C[C@H]1C	x	-6	x	x
COCC#Cc1ccc2c(c1)O[C@@H](CN(C)Cc1cccnc1)[C@@H](C)CN([C@@H](C)CO)S2(=O)=O	x	-24	x	x
COc1cc(C(=O)NCCC(C)C)ccc1OCc1ccc(Cl)cc1Cl	70*	-6	0	16
O=C(Nc1ccc(Cl)c(Cl)c1)O/N=C/c1ccncc1	-2	1	0	-88*
COCCOc1ccc(C(F)(F)F)cc1NC(=O)c1ccccc1	12	-11	-1	26
CCn1nc(C)c(CN2CCCC(C(=O)c3cccc(OC(C)C)c3)C2)c1C (stereo not given)	65*	-2	0	32
COc1cc(C2C=C(Nc3ccccc3)C(=O)N2c2ccccc2)ccc1O (stereo not given)	1	36	1	12
CCCCCc1cc(=O)oc2c(C(CCN3CCCC(C)C3)c3ccc(OC)cc3)c(OC)cc(OC)c12 (stereo not given)	66*	14	-1	16
CCCCn1c(/C=N/Nc2nc3ccccc3[nH]2)nc2ccccc21	39	6	69*	14
COc1ccc(S(=O)(=O)NCC(c2cccnc2)N2CCN(c3ccc(F)cc3)CC2)cc1C (stereo not given)	44	8	0	6
